Consider twelve compounds from ChEMBL document CHEMBL4673243, “Discovery of 9-Cyclopropylethynyl-2-((S)-1-[1,4]dioxan-2-ylmethoxy)-6,7-dihydropyrimido[6,1-a]isoquinolin-4-one (GLPG1205), a Unique GPR84 Negative Allosteric Modulator Undergoing Evaluation in a Phase II Clinical Trial” (J Med Chem, 2020).

Converted amounts (≈) assume the structure as drawn.

One data set is described as follows: physchem. The conditions noted are these: aqueous solution with 2% DMSO, pH 7.4.
Data set [1] is described as follows: in vitro. As to conditions: mouse, liver microsomes. (Microsomes from liver hold many membrane-bound enzymes, among them those of drug oxidation.)
A short description of data set [2]: Plasma protein binding in human at 5 uM measured after 4 hrs by LC-MS/MS analysis.
The nature of data set [3]: in vitro. As to conditions: human, cryopreserved hepatocytes.
A short description of data set [4]: Plasma protein binding in mouse at 5 uM measured after 4 hrs by LC-MS/MS analysis.
Data set [5] is described as follows: Plasma protein binding in rat at 5 uM measured after 4 hrs by LC-MS/MS analysis.
Data set [6] is described as follows: in vitro. As to conditions: human, liver microsomes.
Data set [7] can be described thus: in vitro. The conditions noted are these: mouse, cryopreserved hepatocytes.
The nature of data set [8]: in vitro. The conditions noted are these: rat, liver microsomes.
A short description of data set [9]: Inhibition of embelin-induced migration of human neutrophils preincubated for 30 mins followed by embelin addition and measured after 1 hr by ATPlite luminescence assay. The conditions noted are these: Neutrophil. (Cellular ATP, detected with luciferase, serves as a proxy for viable cell number.)
The target of data set [10] is 3',5'-cyclic-AMP phosphodiesterase 4A (Homo sapiens, UniProt P27815). Description: Inhibition of recombinant human PDE4A overexpressed in HEK293 cells assessed as reduction in cAMP hydrolysis by HTRF based immunoassay. Type of data set: cell-based. The conditions noted are these: read-out: IC50. A digest of the protocol: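 Human PDE4A from lysate of HEK293 cells overexpressing the enzyme hydrolyses cAMP; remaining cAMP measured by HTRF competitive immunoassay (d2-labelled cAMP vs cryptate anti-cAMP antibody), signal inversely proportional to cAMP; IC50 determined.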
Background: Time-resolved FRET reads energy transfer from a long-lived donor to a nearby acceptor.

3',5'-cyclic-AMP phosphodiesterase 4A, sequence (P27815 whole entry): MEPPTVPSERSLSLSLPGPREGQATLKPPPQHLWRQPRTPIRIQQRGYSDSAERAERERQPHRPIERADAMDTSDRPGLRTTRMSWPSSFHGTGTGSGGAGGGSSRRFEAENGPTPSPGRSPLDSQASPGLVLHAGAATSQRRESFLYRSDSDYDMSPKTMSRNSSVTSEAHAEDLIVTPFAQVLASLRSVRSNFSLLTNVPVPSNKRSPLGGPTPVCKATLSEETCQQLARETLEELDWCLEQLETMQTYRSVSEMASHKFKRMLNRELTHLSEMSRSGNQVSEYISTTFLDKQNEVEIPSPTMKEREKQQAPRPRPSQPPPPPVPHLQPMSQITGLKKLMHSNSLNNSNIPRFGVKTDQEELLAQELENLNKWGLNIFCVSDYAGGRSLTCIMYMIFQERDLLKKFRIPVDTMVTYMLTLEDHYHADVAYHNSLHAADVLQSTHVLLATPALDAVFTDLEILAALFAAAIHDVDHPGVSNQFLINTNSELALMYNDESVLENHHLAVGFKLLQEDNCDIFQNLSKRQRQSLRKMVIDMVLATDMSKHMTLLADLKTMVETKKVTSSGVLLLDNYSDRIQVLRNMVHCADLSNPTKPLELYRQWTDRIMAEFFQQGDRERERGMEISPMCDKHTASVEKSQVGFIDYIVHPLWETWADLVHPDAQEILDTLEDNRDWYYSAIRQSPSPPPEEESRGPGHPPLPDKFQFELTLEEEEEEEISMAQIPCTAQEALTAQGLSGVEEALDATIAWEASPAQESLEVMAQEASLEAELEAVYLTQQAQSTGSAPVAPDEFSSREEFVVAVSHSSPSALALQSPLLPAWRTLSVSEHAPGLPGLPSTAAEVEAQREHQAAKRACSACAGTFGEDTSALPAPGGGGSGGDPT

As to `CCCCCCOc1cc2n(c(=O)n1)CCc1cc(OC)c(OC)cc1-2`, in “physchem”, the concentration in solution (solubility) was 3 µg/mL (≈ 8.37 µM).

On to `COc1ccc2c(c1)CCn1c-2cc(OC[C@H]2COc3ncccc3O2)nc1=O`, for which the CLint scaled (usually the capacity of the preparation to metabolise the compound, expressed as a volume cleared per time) at 0.5 h, 1 µM in “in vitro [1]” was 360 mL/min/kg; in “in vitro [6]” it was 35 mL/min/kg; in the data set “in vitro [8]”, 152 mL/min/kg. Also, the fraction unbound (in general, free concentration divided by total concentration) at 4 h, 5 µM in data set [2] was 0.027; in [4] it was 0.087; in data set [5] it was 0.021. For the same compound, the CLint scaled at 1 µM is 13.3 mL/min/kg in the data set “in vitro [3]” and 182 mL/min/kg in the data set “in vitro [7]”.

Take `COc1cc2c(cc1OC)-c1cc(OCCOc3ccccc3)nc(=O)n1CC2`: the IC50 – broadly, the midpoint of a concentration-inhibition curve – was 128 nM in [9] and 2110 nM in data set [10]. Further, the solubility (usually the dissolved amount per volume that the medium holds) in “physchem” came to 26 µg/mL (≈ 65.9 µM).

Turning to `COc1ccc2c(c1)CCn1c-2cc(OCc2ncccc2F)nc1=O`, the CLint scaled at 0.5 h, 1 µM in the data set “in vitro [1]” is 487 mL/min/kg. Besides, in data set [10], the IC50 is greater than 10000 nM.

With `COc1ccc2c(c1)CCn1c-2cc(OCCOc2ccccc2)nc1=O`, in data set [10], the IC50 was greater than 10000 nM.

In the case of `COc1cc2c(cc1OC)-c1cc(OCC3CCCO3)nc(=O)n1CC2` (centres undefined), in “in vitro [1]”, the CLint scaled at 0.5 h, 1 µM is 175 mL/min/kg. Also, the solubility in “physchem” stood at 72 µg/mL (≈ 201 µM). Moreover, the IC50 in data set [10] is 2170 nM.

`COc1cc2c(cc1OC)-c1cc(OCc3ncccc3F)nc(=O)n1CC2`: in data set [10], the IC50 came to 1090 nM.

Take `COc1cc2c(cc1OC)-c1cc(OCCOc3ccccn3)nc(=O)n1CC2`: the solubility in the data set “physchem” worked out at 18 µg/mL (≈ 45.5 µM). Also, in data set [10], the IC50 is 586 nM.

With `COc1ccc2c(c1)-c1cc(OCc3ccccc3F)nc(=O)n1CC2`, the CLint scaled at 0.5 h, 1 µM in “in vitro [1]” was 1970 mL/min/kg. For the same compound, the IC50 in [10] is greater than 10000 nM.

Consider `COc1ccc2c(c1)CCn1c-2cc(OCc2ccccc2F)nc1=O`, for which the CLint scaled at 0.5 h, 1 µM in “in vitro [1]” is 1490 mL/min/kg. Moreover, the IC50 in data set [10] is greater than 10000 nM.

For the compound `O=c1nc(OCc2ccccc2F)cc2n1CCc1ccccc1-2`, the IC50 in data set [10] was greater than 10000 nM.

The compound `COc1cc2c(cc1OC)-c1cc(OCc3ccccc3F)nc(=O)n1CC2` gave a CLint scaled at 0.5 h, 1 µM in the data set “in vitro [1]” of 670 mL/min/kg. Further, the solubility in “physchem” turned out to be 26 µg/mL (≈ 68 µM). In [10], the IC50 worked out at 372 nM.
